Data set [1] addresses T1, Sodium- and chloride-dependent glycine transporter 1 (Homo sapiens) (UniProt P48067).
T1 sequence (whole entry): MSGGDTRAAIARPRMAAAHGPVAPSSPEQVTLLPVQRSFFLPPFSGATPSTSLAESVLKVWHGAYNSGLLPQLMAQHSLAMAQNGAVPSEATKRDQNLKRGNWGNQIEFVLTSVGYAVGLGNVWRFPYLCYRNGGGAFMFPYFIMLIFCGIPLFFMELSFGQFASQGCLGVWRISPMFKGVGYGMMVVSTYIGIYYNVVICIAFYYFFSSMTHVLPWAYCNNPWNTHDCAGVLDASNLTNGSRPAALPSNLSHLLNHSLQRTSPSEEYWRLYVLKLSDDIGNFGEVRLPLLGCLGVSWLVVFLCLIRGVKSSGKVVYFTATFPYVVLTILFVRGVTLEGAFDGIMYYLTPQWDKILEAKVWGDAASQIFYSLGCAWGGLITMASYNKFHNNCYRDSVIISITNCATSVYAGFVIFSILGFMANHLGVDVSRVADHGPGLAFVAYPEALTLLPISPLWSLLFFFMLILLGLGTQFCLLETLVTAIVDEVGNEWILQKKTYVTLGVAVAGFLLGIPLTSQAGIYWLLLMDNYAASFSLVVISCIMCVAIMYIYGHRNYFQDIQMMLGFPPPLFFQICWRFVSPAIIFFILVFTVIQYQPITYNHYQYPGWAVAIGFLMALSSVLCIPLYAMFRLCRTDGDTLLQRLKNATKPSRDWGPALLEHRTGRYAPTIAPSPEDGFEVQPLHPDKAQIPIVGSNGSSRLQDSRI
Kind of data set: Ratio of compound IC50 to ALX5407 IC50 for human GlyT1.

In data set [2] the target is T2, Sodium- and chloride-dependent glycine transporter 1 (Rattus norvegicus) (UniProt P28572).
T2 sequence (whole entry): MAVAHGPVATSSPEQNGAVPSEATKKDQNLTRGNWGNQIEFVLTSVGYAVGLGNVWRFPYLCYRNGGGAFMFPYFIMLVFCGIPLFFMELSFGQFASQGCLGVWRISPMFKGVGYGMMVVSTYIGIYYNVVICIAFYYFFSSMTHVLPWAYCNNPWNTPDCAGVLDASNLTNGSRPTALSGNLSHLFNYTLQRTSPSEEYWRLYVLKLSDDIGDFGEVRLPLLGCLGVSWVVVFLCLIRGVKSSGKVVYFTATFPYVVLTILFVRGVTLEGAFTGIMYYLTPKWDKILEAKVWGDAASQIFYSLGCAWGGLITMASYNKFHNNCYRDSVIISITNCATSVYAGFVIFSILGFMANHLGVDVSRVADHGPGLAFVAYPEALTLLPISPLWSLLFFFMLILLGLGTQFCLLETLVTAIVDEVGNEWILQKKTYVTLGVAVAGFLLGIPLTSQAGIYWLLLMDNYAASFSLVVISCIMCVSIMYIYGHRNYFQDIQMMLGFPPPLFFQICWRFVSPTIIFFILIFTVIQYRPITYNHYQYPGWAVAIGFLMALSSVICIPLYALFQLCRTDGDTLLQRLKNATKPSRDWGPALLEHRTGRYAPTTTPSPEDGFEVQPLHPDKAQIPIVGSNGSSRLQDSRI
Kind of data set: Binding affinity to GlyT1 in rat brain midbrain at 0.03 to 0.04 nM preincubated for 20 mins in binding buffer before compound addition measured after 30 mins by autoradiography in presence of 10 mM GlyT1 substrate glycine relative to control. Format: tissue-based. As to conditions: tested as the 125I-labelled form.

For data set [3], the target named is T2, Sodium- and chloride-dependent glycine transporter 1 (Rattus norvegicus). Kind of data set: Binding affinity to GlyT1 in rat brain striatum at 0.03 to 0.04 nM preincubated for 20 mins in binding buffer before compound addition measured after 30 mins by autoradiography in presence of 0.01 mM GlyT1 inhibitor ALX5407 relative to control. It is filed as tissue-based. Conditions: tested as the 125I-labelled form.

Data set [4] shares this target. Kind of data set: Binding affinity to GlyT1 in rat brain medullary region at 0.03 to 0.04 nM preincubated for 20 mins in binding buffer before compound addition measured after 30 mins by autoradiography in presence of 0.01 mM GlyT2 inhibitor ORG25543 relative to control. As to conditions: tested as the 125I-labelled form. Format: tissue-based. In a few lines:
(§1)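 Rat brain sagittal sections (20 µm) preincubated 20 min at 25 °C in Tris-HCl buffer pH 7.5 (NaCl, KCl, MgCl2, CaCl2), then 30 min at 25 °C with [125I] tracer (100 kBq, 0.03–0.04 nM) plus competitor (10 µM; glycine 1 or 10 mM). Cold washes, imaging plate 3 days, ROI PSL minus background per mm². % control from ≥triplicate slices, three rats.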

Data set [5] relates to Mus musculus. Kind of data set: In vivo binding affinity to GlyT1 in ddY mouse brain hippocampus at 33.3 kBq, iv after 30 mins in presence of SSR504734 2 mg/kg, iv administered 15 mins prior to compound administration relative to control. It is filed as functional, organism-based. Set-up: dose 2 mg/kg. Conditions: tested as the 125I-labelled form. The method, boiled down: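 Blocking study in male ddY mice (6 weeks, 30–35 g). The blocker (2 mg/kg in 30% DMSO/saline) was injected i.v. 15 min before about 33.3 kBq [125I]tracer i.v.; mice were killed at 30 or 60 min. Brains were divided into cortex, corpus callosum, hippocampus, thalamus, midbrain, medulla and cerebellum, weighed and gamma-counted as % dose/g. Values are mean ± SD, n = 5–6, compared to control by Kruskal–Wallis with Dunn's post-test.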

Data set [6] addresses T2, Sodium- and chloride-dependent glycine transporter 1 (Rattus norvegicus). Kind of data set: Binding affinity to GlyT1 in rat brain cerebellum at 0.03 to 0.04 nM preincubated for 20 mins in binding buffer before compound addition measured after 30 mins by autoradiography in presence of 0.01 mM GlyT2 inhibitor ORG25543 relative to control. As to conditions: tested as the 125I-labelled form. It is filed as tissue-based. In a few lines:
as §1

For the next data set, the system named is Blood. The experiment in a line: Drug uptake in ddY mouse blood at 11.1 kBq, iv after 5 min by gamma counting. Conditions: in vivo. Format: ADME, organism-based. In a few lines:
(§2)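 Male ddY mice (6 weeks, 30–35 g) received about 11.1 kBq [125I]tracer in 0.1 mL i.v. via tail vein. Killed at set times, organs dissected and weighed, radioactivity gamma counted. Reported as % injected dose/g tissue, mean ± SD, n = 5–6.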

Data set [7] has as its system Mus musculus. Kind of data set: In vivo binding affinity to GlyT1 in ddY mouse brain midbrain at 33.3 kBq, iv after 30 mins in presence of N-Me-SSR504734 2 mg/kg, iv administered 15 mins prior to compound administration relative to control. It is filed as functional.
In a further data set the test system is Brain. The experiment in a line: Drug uptake in ddY mouse brain at 11.1 kBq, iv after 5 min by gamma counting. As to conditions: in vivo. Format: ADME, organism-based. The method, boiled down: as §2
The test system of another data set is Intestine. The experiment in a line: Drug uptake in ddY mouse intestine at 11.1 kBq, iv after 30 min by gamma counting. Format: ADME, organism-based. As to conditions: in vivo, 0.5 h. The method, boiled down: as §2
Another data set has as its system Kidney. The experiment in a line: Drug uptake in ddY mouse kidney at 11.1 kBq, iv after 30 min by gamma counting. Format: ADME, organism-based. As to conditions: in vivo, 0.5 h. In a few lines: (§3)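 Male ddY mice (6 weeks, 30–35 g) were given about 11.1 kBq of [125I]tracer in 0.1 mL i.v. via the tail vein. At each time point the animals were killed and organs dissected, weighed and gamma-counted. Uptake is expressed as % injected dose per gram of tissue, mean ± SD, n = 5–6.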

Data set [8] deals with Heart. The experiment in a line: Drug uptake in ddY mouse heart at 11.1 kBq, iv after 5 min by gamma counting. It is filed as ADME, organism-based. As to conditions: in vivo. The method, boiled down: as §2
In data set [9] the test system is Heart. The experiment in a line: Drug uptake in ddY mouse heart at 11.1 kBq, iv after 30 min by gamma counting. Format: ADME, organism-based. As to conditions: in vivo, 0.5 h. The method, boiled down:
as §2

In a further data set the test system is Lung. The experiment in a line: Drug uptake in ddY mouse lung at 11.1 kBq, iv after 0.5 min by gamma counting. It is filed as ADME, organism-based. As to conditions: in vivo. The method, boiled down:
as §3

Calls of active or inactive are those of the source. The calls are words filed in the database; no cut-off is given here.

In the case of `CN1CCCC[C@H]1[C@@H](NC(=O)c1cccc(C(F)(F)F)c1I)c1ccccc1`, the Ratio IC50 in data set [1] was 6. In addition, the Activity worked out at 52.1% in data set [2], 46.7% in [3], 91.4% in data set [4] and 124% in data set [6]. The result in the data set with Mus musculus [5] was inactive.

For `CN1CCCC[C@H]1[C@@H](NC(=O)c1cccc(C(F)(F)F)c1[125I])c1ccccc1`, the Drug uptake in the data set with Blood came to 0.87 % ID/g; in the data set on Brain, 1.33 % ID/g; in the data set with Intestine, 5.76 % ID/g; with Kidney it was 10.22 % ID/g; with Heart [8] it was 5.17 % ID/g; with Heart [9] it was 3.95 % ID/g. In the data set with Lung, the Drug uptake was 17.19 % ID/g. Moreover, the Activity with Mus musculus [7] came out at 55%.

The values above are taken from ChEMBL document CHEMBL1938298, “Synthesis and characterization of [¹²⁵I]2-iodo N-[(S)-{(S)-1-methylpiperidin-2-yl}(phenyl)methyl]3-trifluoromethyl-benzamide as novel imaging probe for glycine transporter 1” (Bioorg Med Chem, 2011).
